Source: PubChem BioAssay
Apaf1 inhib: human Apaf-1 inhibition | actives 0.71% (n = 330,000) | reconstituted apoptosome caspase-3 activity, DEVD-Rh110 fluorescence | inhibition, % at 20 µM; active = inhibition of at least 40% at 20 µM
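System: Apoptosome proteins | Medium: Hepes pH 7.5 with detergent and BSA | Also added: Cytochrome c trigger plus (Z-DEVD)2-Rh110 caspase-3 substrate | Incubation: 30 min compound preincubation, 50 min activation, room temperature | Detection: Rhodamine 110 fluorescence at Ex 480/Em 540 nm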
MEKK3 PB1 HTS: modulators (inhibitors or enhancers) of MEK5 binding to human MEKK3 PB1 domain | bead-based flow cytometry, Alexa488-MEK5 binding to MEKK3; actives lie on both sides; 0 = blocked by unlabeled MEK5, 100 = vehicle | AID 1529 | Q99759 | actives 1.4% (n = 290,000) | binding response (% of control), % at 10 µM;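 active = binding response more than 3 SD above or below the average of its plate-row segment, actives on both sides; inconclusive = wells at one plate position flagged as instrument error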;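 note: Alexa488 bead fluorescence after subtracting the streptavidin-only scavenger bead signal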
MEKK2 mut-MEK5: signal of MEK5 binding to mutant human MEKK2 PB1 domain; bead flow cytometry, Alexa488-MEK5 binding to MEKK2 mutant; percent response, % at 10 µM; actives 0.35% (n = 290,000); in the data active = percent response above about 24%, passing the limit was not always enough
MEKK2wt PB1 HTS: raises or lowers MEK5 binding to wildtype human MEKK2 PB1 domain; Q9Y2U5; bead flow cytometry, Alexa488-MEK5 binding to MEKK2 WT; actives lie on both sides; binding response (% of control), % at 10 µM; actives 1.1% (n = 290,000); AID 1531; in the data active = binding response below about 67% or above about 130%; inconclusive = no clear call, values can overlap the other calls; inactive = in between
UBC13 inh: human UBC13 polyubiquitination inhibition; P61088; UBC13 polyubiquitin chain formation, TR-FRET; inhibition, % at 20 µM; actives 0.47% (n = 330,000); in the data active = inhibition above about 45%, passing the limit was not always enough; inconclusive = no clear call, values can overlap the other calls
Target sequence (P61088 whole entry, looked up): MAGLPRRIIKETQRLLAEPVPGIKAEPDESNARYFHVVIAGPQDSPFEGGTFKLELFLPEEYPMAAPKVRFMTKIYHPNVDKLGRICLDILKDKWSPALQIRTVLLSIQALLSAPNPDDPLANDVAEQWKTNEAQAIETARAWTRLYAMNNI
A number is an active result; . = inactive; ? = inconclusive; / = no result given; [ ] = dose if it differs, or a comment. A selection: hits, their analogues and other compounds. The true share with any hit is near 2.9%.

SMILES | Apaf1 inhib | MEKK3 PB1 HTS | MEKK2 mut-MEK5 | MEKK2wt PB1 HTS | UBC13 inh
O=C(CNC(=O)c1ccccc1F)N/N=C/c1ccc2c(c1)OCO2 | . | . | . | . | .
COCCNC(=S)N/N=C1\CC(C)CC(C)(C)C1 (stereo not given) | . | . | . | . | .
O=C1C2=C(c3ccccc31)[N+](=O)C1CCCCC1N2[O-] (stereo not given) | 54.5 | . | . | . | .
CC(C)c1ccc(CNCCCSc2ncccn2)cc1 | . | . | . | . | .
C#CCOCCOCCOCCNc1nc(N2CCN(C(=O)CCCCCCCCCCNC(=O)[C@H]([C@@H](C)CC)n3cc(CCCCCN)nn3)CC2)nc(N2CCN(C(=O)CCCCCCCCCCNC(=O)[C@@H]([C@H](C)O)n3cc(C)nn3)CC2)n1 | 49.9 | / | / | / | 118.4
CC(=O)Nc1cc(NC(C)=O)cc(C(=O)N2CCCC3CCCCC32)c1 (stereo not given) | . | . | . | . | .
COc1cc(/C=N/N=C(/C(=O)c2ccccc2)c2ccccc2)cc(OC)c1O | . | 135.0 | . | . | .
COc1ccc(C(=O)N2CCC(C(=O)Nc3ccc4c(c3)OCO4)CC2)cc1 | . | . | . | . | .
CCC1=C[C@H]2CN(C1)Cc1c([nH]c3ccccc13)[C@@](C(=O)OC)(c1cc3c(cc1OC)N(C)[C@H]1[C@@](O)(C(=O)OC)[C@H](OC(C)=O)[C@]4(CC)C=CCN5CC[C@]31[C@@H]54)C2 | / | . | 32.0 | 183.0 | /
CCN(CC(=O)NCc1cccs1)C(=O)C1CC(=O)N(c2ccc(OC)cc2OC)C1 (stereo not given) | 51.4 | / | / | / | .
CC1=C(C#N)C(=O)N(C2CCS(=O)(=O)C2)C(=O)/C1=C\c1ccco1 (stereo not given) | 54.2 | . | . | . | ?
CCCN1CCN(CCCNC(=O)Cn2cc3c(n2)CCCC3)CC1 | . | . | . | . | .
Cn1cnnc1Sc1ccc(C(=O)OCC(=O)Nc2ccccc2)cc1[N+](=O)[O-] | . | . | . | . | .
O=C(Nc1ccccc1)c1ccccc1C(=O)N1CCCCC1 | . | . | . | . | .
CC(C)CCNC(=O)CN(Cc1ccccc1)C(=O)CCC(=O)Nc1ccccn1 | . | . | . | . | .
O=[N+]([O-])c1ccc(N2CCN(Cc3ccc([N+](=O)[O-])o3)CC2)cc1 | . | . | . | . | .
CCC(=O)Nc1ccc(C(=O)N/N=C/c2c(C)[nH]c3ccccc23)cc1 | . | . | . | 35.0 | .
CC(C)Oc1cc(N)c(Cl)cc1Cl | . | . | . | . | .
CC(Sc1nnc(-c2ccc(OC(F)F)cc2)n1N)C(=O)NCC1CCCO1 (stereo not given) | . | / | / | / | .
CC(=O)/C(N)=N/Nc1cccc(Cl)c1 | . | . | . | 16.0 | .
CC1=[N+](C)c2c(ccc3cccnc23)C1(C)C | / | . | . | -9.0 | /
N#Cc1ccc(S(=O)(=O)NCC(=O)OCC(=O)N2CCCC2=O)cc1 | . | / | / | / | .
N#CC1=C(N)Oc2cc(N)ccc2C1c1ccccc1Cl (stereo not given) | . | . | . | . | .
O=C(Nc1cccc(NC(=O)c2ccc(Br)o2)n1)c1ccc(Br)o1 | . | . | . | . | .
CN(C)CCCNS(=O)(=O)c1ccc(N2CCC(c3ccc(Cl)cc3)=N2)cc1 | 73.4 | . | . | 162.0 | 55.2
SMILES | Apaf1 inhib | MEKK3 PB1 HTS | MEKK2 mut-MEK5 | MEKK2wt PB1 HTS | UBC13 inh
COC(=O)c1ccc(NC(=O)CSc2nncn2-c2ccccn2)cc1 | . | 0.0[inhibitor] | . | -11.0[inhibitor] | .
CCCOc1ccc(N)cc1N | 91.0 | / | / | / | .
CCCn1nnnc1NCc1ccccc1Cl | . | . | . | . | .
O=C(Nc1c2c(nn1-c1cccc(Cl)c1)CS(=O)(=O)C2)c1ccco1 | . | 36.0[inhibitor] | . | 42.0[inhibitor] | .
COc1ccc(-n2nc(C(=O)NCC(=O)NC3CCCCCC3)c3ccccc3c2=O)c(OC)c1 | 47.9 | . | . | . | .
O=C(CN1C(=O)c2cccnc2Oc2ccc(Cl)cc21)Nc1ccccc1F | . | . | . | 10.0 | .
CCCn1c(C)cc(-c2csc(N)n2)c1C | . | . | . | . | .
O=S(=O)(c1ccc(N2CCC(c3ccc(Cl)cc3)=N2)cc1)N(CCO)CCO | . | . | . | . | .
O=C(O)CCN1C(=O)C2C3CC(C2C1=O)C1C(c2ccccc2)c2sc(=O)[nH]c2SC31 (stereo not given) | . | . | . | . | .
CCc1ccc(NS(=O)(=O)c2c(C(=O)N3CCCCCC3)c(C)n(C)c2C)cc1 | . | . | . | . | .
O=[N+]([O-])c1c(NCCCO)cc(Sc2nc3ccccc3s2)c2nonc12 | 97.8 | / | / | / | .
COC(=O)C1=C(C)NC(=O)NC1c1ccc([N+](=O)[O-])o1 (stereo not given) | . | . | . | . | .
N#C/C(=C\c1cccs1)C(=O)NCc1ccco1 | . | . | . | . | .
Cc1cc(S(=O)(=O)NCc2ccccc2)ccc1OCC(=O)NCc1ccncc1 | . | . | . | . | .
COC(CNC(=O)CCc1c(C)nc2c(-c3ccc(F)cc3)c(C)nn2c1C)OC | . | . | . | . | .
O=C(N/N=C/c1cccc(F)c1)c1ccc(Cl)cc1 | . | . | . | . | .
O=C(CSc1nnc(NC(=O)C2CCC2)s1)Nc1ccccc1F | . | . | . | . | .
Cc1ccc(-n2nc3c(c2NC(=O)c2ccc4c(c2)OCO4)CS(=O)(=O)C3)cc1 | . | 2.0[inhibitor] | . | 0.0[inhibitor] | .
O=C(COC(=O)c1ccccc1O)Nc1cccc2ccccc12 | . | / | / | / | .
C#CCOCCOCCOCCNc1nc(N2CCN(C(=O)CCCCCCCCCCNC(=O)[C@H](CCC(=O)O)n3cc(CCCCCN)nn3)CC2)nc(N2CCN(C(=O)CCCCCCCCCCNC(=O)[C@@H]([C@H](C)O)n3cc(C)nn3)CC2)n1 | 50.9 | / | / | / | .
CN(C)c1ccc(C2N(c3ccc(F)cc3)C(=O)C3CCCN32)cc1 (stereo not given) | . | . | . | 18.0 | .
NS(=O)(=O)c1ccc(N=Nc2c[nH]c(=O)c(O)c2)cc1 | 73.5 | . | . | . | .
COCCCN=Cc1c(C)[nH]n(-c2ccc(Br)cc2Br)c1=O | . | . | . | . | .
CC(=O)Oc1ccc(/C(C)=N\N2CCN(Cc3ccc(Cl)cc3)CC2)cc1 | . | . | . | . | .
Cc1nn(-c2ccc(N3CCOCC3)nn2)c(C)c1CCC(=O)NCc1ccccc1F | . | . | . | . | .
COc1ccc(N2CCN(CCCNC(=O)CCC(=O)N3CCOc4ccc(Cl)cc43)CC2)cc1 | . | . | . | . | .
CCOC(=O)c1nc2cc3n(c(C)c-2c1C)C(C)C(C)=C3C (stereo not given) | . | 127.0 | . | . | .
COc1ccc(CC2=CC(=O)c3ccccc3C2=O)cc1 | 49.6 | . | . | . | .
O=C(OCC(=O)N1CCC(c2ccccc2)=N1)c1ccc([N+](=O)[O-])s1 | 51.6 | / | / | / | .
